In ChEMBL document CHEMBL3085698, “Bioactive lignans from the trunk of Abies holophylla” (J Nat Prod, 2013) one finds Activity and IC50 data, which are given here for 7 molecules.

Data set [1] in a line: Cytotoxicity against LPS-stimulated mouse BV2 cells assessed as cell viability by MTT assay relative to control. The class given is cell-based. To be noted: bv-2. The procedure, abridged: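 MTT viability read in the same BV-2 setup: cells at 3 × 10^4 cells/well in DMEM with 5% FBS, compound pretreatment for 30 min, then 100 ng/mL LPS stimulation for 24 h.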
(Formazan colour is commonly taken as a measure of viable cells.)

The nature of data set [2]: Antineuroinflammatory activity in mouse BV2 cells assessed as inhibition of LPS-induced NO production incubated 30 mins prior to LPS-challenge measured after 24 hrs by Griess assay. The conditions noted are these: BV-2. The class given is functional, cell-based. The gist of the method:
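BV-2 microglia grown in DMEM with 5% FBS and 1% penicillin-streptomycin, plated at 3 × 10^4 cells/well and left 24 h. Compounds added 30 min before 100 ng/mL LPS for 24 h. Supernatant nitrite measured by Griess reagent (1% sulphanilamide, 0.1% naphthylethylenediamine in 5% phosphoric acid), read at 540 nm after 10 min against a sodium nitrite standard. L-NMMA as positive control. IC50 reported.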

The subject of data set [3] is C6. The data set is described as follows: Induction of NGF secretion in rat C6 cells at 10 uM after 24 hrs by ELISA relative to control. The data set is classed as functional. The gist of the method: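 Rat C6 glioma cells kept in DMEM with 10% FBS and 1% penicillin-streptomycin under 5% CO2, seeded at 1 × 10^5 cells/well. After 24 h, medium switched to DMEM with 2% FBS containing compound for one day. NGF released into the supernatant quantified by ELISA; viability checked by MTT. 6-Shogaol as positive control.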

A word on the IC50: it is the midpoint of a concentration-inhibition curve. Consider `COc1cc([C@H]2c3cc(O)c(OC)cc3C[C@H]3C(=O)OC[C@H]23)ccc1O` [ALPHA-CONIDENDRIN], for which the Activity entry in data set [1] is reported as “Non-toxic”. Also, in data set [2], the IC50 came to 28.5 µM.

Take `CCCCC/C=C/C(=O)CCc1ccc(O)c(OC)c1` [SHOGAOL]: the Activity in data set [3] is 129%.

On to `COc1cc([C@@H]2Oc3c(O)cc(CCCO)cc3[C@H]2CO)ccc1O[C@@H]1O[C@@H](C)[C@H](O)[C@@H](OC)[C@H]1O` (relative stereo), for which the Activity entry in data set [1] is listed as “Non-toxic”. The 50% inhibitory concentration (IC50) in data set [2] came out at 32.9 µM.

`COc1cc([C@@H]2Oc3c(OC)cc(CCCO)cc3[C@H]2CO)ccc1O[C@@H]1O[C@@H](C)[C@H](O)[C@@H](OC)[C@H]1O` showed an Activity in data set [3] of 159%.

For `COc1cc(C[C@H]2[C@@H](OC)OC[C@@H]2[C@H](O)c2ccc(O)c(OC)c2)ccc1O`, the Activity in data set [3] was determined as 165%.

As to `COc1cc(CCCO)ccc1O[C@@H](CO)Cc1ccc(O[C@@H]2OC[C@@H](O)[C@H](O)[C@H]2O)c(OC)c1`, the Activity entry in data set [1] is “Non-toxic”; in data set [3], 169%. For the same molecule, the IC50 in data set [2] came to 31 µM.

`COc1cc(C[C@H]2[C@H](OC)OC[C@@H]2[C@H](O)c2ccc(O)c(OC)c2)ccc1O`: the Activity result in data set [1] is reported as “Non-toxic”. Besides, the 50% inhibitory concentration (IC50) in data set [2] amounted to 36.4 µM.
